CSN inh = blocks human CSN-mediated cullin deneddylation. Purified CSN, SCF-Nedd8-OG deneddylation, fluorescence polarization. inhibition, % at 12.5 µM. Q92905. 360,000 compounds, 0.38% hits;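 active means pattern-corrected inhibition above about 35%, with an unprinted fluorescence ratio check between 0.5 and 1.5, limit read from the data, passing the limit was not always enough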;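 further: 0% = enzyme with substrate and 100% = substrate without enzyme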
Target sequence (Q92905 whole entry, looked up, one chain of several): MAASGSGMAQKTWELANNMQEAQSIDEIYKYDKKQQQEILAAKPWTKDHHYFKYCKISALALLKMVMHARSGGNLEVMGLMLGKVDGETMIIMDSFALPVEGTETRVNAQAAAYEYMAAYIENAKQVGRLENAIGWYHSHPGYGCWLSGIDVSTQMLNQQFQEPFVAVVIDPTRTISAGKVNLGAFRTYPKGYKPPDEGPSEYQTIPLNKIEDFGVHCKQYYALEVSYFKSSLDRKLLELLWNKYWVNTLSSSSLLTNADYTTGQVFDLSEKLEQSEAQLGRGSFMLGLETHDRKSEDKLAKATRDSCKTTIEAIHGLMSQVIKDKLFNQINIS
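Material: human Csn5 produced in HEK293T cells; Input: enzyme 0.24 nM; Reagent: SCFSkp2-Nedd8OG substrate at 10 nM final; Dosing: 12.5 µM compound; Incubation: 90 min reaction at room temperature; Detection: fluorescence polarization of the substrate; Evaluation: % inhibition of substrate cleavage by Csn5; Control set: substrate-only high control, full reaction low control.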
HNF4A DNA FP = change in binding of human HNF4 alpha to DNA | HNF4a-FITC DNA binding, fluorescence polarization, 1 h | activity change, % at 10 µM | 360,000 compounds, 0.3% hits | AID 1224865; in the data active means activity change above about 30%, passing the limit was not always enough
TPT1 inhibitor = inhibitors of Candida albicans tRNA 2'-phosphotransferase TPT1 | recombinant caTPT1, FP RNA substrate dephosphorylation | inhibition, % at 5 µM | 300,000 compounds, 0.81% hits | AID 1962;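 active means inhibition above the mean of all tested compounds plus 3 SD, set per screening campaign, cut at about 24% in these data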;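 further: plate controls were DMSO alone for no effect and ferristatin control at 100 nM for full effect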
PP1 counter = blocks human PP1-alpha phosphatase, a PP5 counter-screen; P62136; purified PP1alpha, OMFP fluorescence; inhibition, % at 6.7 µM; 320,000 compounds, 0.9% hits; AID 2235;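 active means inhibition above the mean inhibition of all tested compounds plus 3 SD, computed separately for each screening campaign, cut at about 15% in these data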
Rpn11 block = blocks the human proteasome subunit Rpn11; human 26S proteasome, Ub4-pepOG fluorescence polarization; 20S core pre-blocked with epoxomicin; inhibition, % at 20 µM; 360,000 compounds, 0.59% hits; AID 588493;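 active means inhibition at 20 µM, scaled to each plate's controls, above about 33%, limit read from the data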
NadD block = inhibitors of Staphylococcus aureus NadD; purified NadD enzyme, colorimetric absorbance read-out; inhibition, % at 20 µM; 360,000 compounds, 0.78% hits; in the data active means inhibition above about 26%
* hit, by the source's call; nt = not tested or not shown. Rows were chosen to be rich in hits. Some 2.7% of all compounds tested hit in one or more screens of this group.

SMILES | CSN inh | HNF4A DNA FP | TPT1 inhibitor | PP1 counter | Rpn11 block | NadD block
O=C(c1ccc(-c2ccccc2)cc1)N1CCN(c2ccc3c(c2)C2CC3CCN2C(=O)OCc2ccccc2)CC1 (centres undefined) | 113* | -6 | nt | nt | -1 | 19
Cc1cc(NCCCn2ccnc2)n2nc(C)c(-c3ccccc3)c2n1 | -5 | 1 | -1 | 1 | 0 | -3
O=C(N=Nc1c(O)[nH]c2ccc(Cl)cc12)c1cc(-c2cccs2)nc2ccccc12 | -4 | 0 | 1 | 5 | -6 | 34*
CC(OC(=O)/C=C/c1cccc(Cl)c1)C(=O)NC1CCCCC1C (centres undefined) | -1 | 0 | -3 | -3 | 5 | -2
COc1ccc(Cc2c(C(C)(C)C)nc3ccc(C)cn23)c(C)c1 | 8 | 0 | nt | nt | 15 | -1
COc1ccc(C(=O)c2ccccc2)c2c(O)ccc(C(=O)c3ccccc3)c12 | -5 | 1 | 0 | 2 | 4 | 31*
COCCCn1c(C(=O)Nc2ccc3c(c2)OCO3)cc2c(=O)n3cccc(C)c3nc21 | 42* | 29 | nt | nt | 6 | -8
FC(F)(F)c1ccc(N2CCOCC2)c(Nc2nc3ccccc3n3cnnc23)c1 | 5 | 30* | 0 | 2 | 2 | -9
CC(C)n1nnnc1SCC(=O)N(C)C1CCS(=O)(=O)C1 (centres undefined) | 1 | 0 | nt | nt | -10 | 0
CCOC(=O)[C@]12CCC=C1N(Cc1ccc(Cl)cc1Cl)C(=O)[C@H](CC(=O)NCc1cccc(C(F)(F)F)c1)C2 | 1 | 2 | nt | nt | nt | -2
O=C(COc1ccc(Br)cc1)NNC(=O)Cc1ccc(S(=O)(=O)N2CCOCC2)s1 | 0 | 0 | nt | nt | 4 | -5
Cc1ccc(S(=O)(=O)N2CCC(c3nc4c(nnn4Cc4ccccc4)c(=O)[nH]3)CC2)cc1 | -4 | 3 | -4 | 16* | -12 | 11
Cc1ccc(-c2nn(-c3ccccc3)cc2/C=C2\SC(=S)N(CC(=O)O)C2=O)cc1 | 2 | -10 | 1 | -6 | 14 | 41*
C#CCOCCOCCOCCNc1nc(N2CCN(C(=O)[C@H](Cc3cc4ccccc4[nH]3)n3cc([C@@H](N)C(C)CC)nn3)CC2)nc(N2CCN(C(=O)[C@H](Cc3cc4ccccc4[nH]3)n3cc([C@@H](N)CC(C)C)nn3)CC2)n1 (some centres undefined) | nt | nt | -2 | 19* | nt | nt
CCN(CCNC(=O)C1CCN(Cc2nc(-c3ccc(Cl)cc3)oc2C)CC1)c1ccccc1 | -3 | 63* | 0 | 6 | -2 | -8
O=C(N/N=C/c1cc(Cl)cc([N+](=O)[O-])c1O)NC12CC3CC(CC(C3)C1)C2 | 0 | -19 | 1 | 3 | -24 | 40*
COc1ccc(C2Nc3cccc4cccc(c34)N2)cc1Br | -9 | -3 | 1 | -4 | -9 | 49*
COc1ccc(NC(=O)CSc2nc3ccc(Nc4nc(N5CCOCC5)nc(N5CCOCC5)n4)cc3s2)cc1 | 3 | -2 | 2 | -2 | 9 | 12
Cc1ccc(NC(=O)c2ccc(C)cc2)cc1 | -1 | 1 | 0 | 3 | -5 | -1
O=C(CSc1cn(Cc2ccccc2)c2ccccc12)Nc1nccs1 | -1 | 0 | -1 | 16* | 0 | 7
CCc1cc2c(N=Nc3c(O)[nH]c4ccccc34)ncnc2s1 | 6 | 23 | 4 | -4 | nt | -4
Cn1c(=O)c2[nH]c(SCc3cccnc3)nc2n(C)c1=S | 11 | 0 | nt | nt | 1 | -3
Sc1nnc(-c2ccc(Cl)cc2)n1Cc1ccccc1 | 3 | 3 | nt | 15* | 0 | 14
COC(=O)C1=C(CN2CCc3ccccc32)NC(=O)NC1c1cc(C)ccc1C (centres undefined) | -2 | 7 | -2 | 15* | 9 | 30
O=C(CSc1ccc2nnc(CCNC(=O)c3ccccc3)n2n1)Nc1ccc(F)cc1F | 1 | 3 | -2 | -3 | -3 | 1
COC(=O)[C@@]1(Cc2ccc(F)cc2)[C@H]2c3cc(C(=O)N(C)C)n(Cc4cc(C)n(C)n4)c3C[C@H]2CN1C(=O)c1ccccc1 | 102* | -1 | nt | nt | nt | -7
Fc1ccc(CN2CCN(c3ncccn3)CC2)cc1 | 37* | 1 | 1 | -2 | -8 | 2
